Screening results as filed in PubChem BioAssay.
STAT3 act – activators of IL-6 induced STAT3 signaling | activation (% of control), % at 5.6 µM | U3A cells, IL-6 STAT3-luciferase reporter, luminescence; 100% = signal with IL-6 EC80 alone | AID 871 | 190,000 tested, 0.91% active;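 active = activation above the screen-wide mean of compound activation plus 3 SD, cut at about 130% in these data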;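 note: 0% = background luminescence of wells with medium and substrate only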
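Detection: reporter luminescence signal / Assay system: STAT1-lacking human U3A cells, STAT3 luciferase reporter / Incubation: compound pre-incubation 1 h before IL-6, then 6 h stimulation at 37 °C / Control set: IL-6-only high control / Read-out: % activation relative to IL-6 control / Probe or stimulus: Interleukin-6, 33 ng/mL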
ABCB6 inh 2 – blocks the human ABCB6 transporter; Q9NP58; K562-ABCB6 porphyrin accumulation, flow cytometry, 1 h; hits give low values; fluorescence ratio to DMSO, % at 10 µM; 360,000 tested, 0.19% active;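 active = fluorescence ratio to DMSO below 75%, the collection mean minus 3 SD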;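 note: signal is porphyrin accumulated inside mitochondria; 100% equals median channel fluorescence of DMSO control wells; lower ratio means ABCB6 inhibition with less porphyrin fluorescence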
AHR activator – human AHR activation; AHR-responsive luciferase reporter cells, luminescence; activation, % at 5 µM; 320,000 tested, 2.5% active; P35869; in the data active = activation above about 47%;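 note: 0% = vehicle wells and 100% = reference agonist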
Target sequence (P35869 whole entry, looked up): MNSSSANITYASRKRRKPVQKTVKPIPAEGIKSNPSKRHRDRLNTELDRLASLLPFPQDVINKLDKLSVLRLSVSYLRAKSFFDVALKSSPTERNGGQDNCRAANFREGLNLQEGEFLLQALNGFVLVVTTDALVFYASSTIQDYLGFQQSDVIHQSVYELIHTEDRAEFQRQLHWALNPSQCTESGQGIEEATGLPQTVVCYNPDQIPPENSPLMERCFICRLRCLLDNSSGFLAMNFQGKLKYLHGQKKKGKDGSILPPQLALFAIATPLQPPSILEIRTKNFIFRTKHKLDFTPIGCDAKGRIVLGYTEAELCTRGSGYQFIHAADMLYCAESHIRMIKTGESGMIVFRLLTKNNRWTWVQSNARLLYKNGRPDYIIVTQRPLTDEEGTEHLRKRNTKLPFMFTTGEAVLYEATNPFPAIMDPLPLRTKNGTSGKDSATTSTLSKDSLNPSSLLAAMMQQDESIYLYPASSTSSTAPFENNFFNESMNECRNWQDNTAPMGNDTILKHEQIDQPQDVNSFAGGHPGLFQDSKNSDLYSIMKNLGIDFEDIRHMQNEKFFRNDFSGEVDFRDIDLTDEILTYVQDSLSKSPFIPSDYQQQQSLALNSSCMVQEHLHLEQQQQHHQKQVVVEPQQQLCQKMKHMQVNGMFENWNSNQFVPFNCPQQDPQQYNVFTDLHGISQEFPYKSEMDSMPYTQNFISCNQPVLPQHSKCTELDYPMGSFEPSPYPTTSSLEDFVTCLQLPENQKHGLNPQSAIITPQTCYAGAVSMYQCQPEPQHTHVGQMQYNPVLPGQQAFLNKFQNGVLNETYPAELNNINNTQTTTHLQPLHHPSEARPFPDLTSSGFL
GAA850 FXN act – increases GAA850 frataxin promoter reporter activity | HEK293 lucGAA850 FXN promoter luciferase reporter, 24 h; percent of 10 µM SAHA response | activation, % at 6 µM | 360,000 tested, 0.56% active | AID 540364;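 active = activation above the average of all compounds screened plus 3 SD, cutoff fixed separately per campaign, cut at about 7.5% in these data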;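 note: 0% = DMSO wells and 100% = 10 µM SAHA wells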
ABCB6 blocker 1 – human ABCB6 transporter inhibition; ratio response (% of DMSO), % at 10 µM; shares compounds with ABCB6 inh 2; 700 tested, under 10 active; K562-ABCB6 porphyrin accumulation, flow cytometry, 1 h; hits give low values;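 active = repeat-averaged ratio response below 75% of DMSO, the collection mean minus 3 SD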;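 note: median porphyrin fluorescence at 575 nm with 488 nm excitation from mitochondria; lower ratio means less porphyrin signal so ABCB6 inhibition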
Active calls of the source: *; / = not tested or not shown. Sampled rows, rich in hits. Any-hit rate of the full collection: about 3.3%.

SMILES	STAT3 act	ABCB6 inh 2	AHR activator	GAA850 FXN act	ABCB6 blocker 1
CC(=O)NC(Cc1c[nH]c2ccccc12)C(=O)N1CCc2ccccc2C1 (stereo not drawn)	105	69*	7	1	98
COc1ccccc1Cn1nnc2c(=O)[nH]c(C3CCN(C(=O)c4ccc(C)cc4)CC3)nc21	110	112	1	0	100
CCCCCN(C(=O)CCC(=O)OCC(=O)Nc1cccc(CC)c1)c1c(N)n(CCCC)c(=O)[nH]c1=O	/	74*	-2	1	101
O=C(CSc1ccc2ccccc2c1Br)Nc1cccc(S(=O)(=O)NC2=NCCCCC2)c1	89	67*	3	1	99
OC(c1ccc(F)cc1)c1nc(-c2ccc(Cl)cc2)cs1 (stereo not drawn)	/	102	/	4	/
Clc1ccc(Cl)c(OCCN2CCCC2)c1	/	49*	0	2	105
COc1ccc(Cl)c2sc(NC(=O)C3=COCCO3)nc12	/	97	45	0	/
CC1=CC(C)(C)N2C(=O)C3(C(C#N)=C(N)Oc4cc(C)oc(=O)c43)c3cc(C)cc1c32 (stereo not drawn)	99	67*	18	-1	96
CCN(CC(=O)Nc1c(F)cccc1F)C(=O)CCN1C(=O)C2CC=CCC2C1=O (stereo not drawn)	/	100	-2	1	/
Cc1ccc(-n2c(C(C)n3nc(C)c([N+](=O)[O-])c3C)n[nH]c2=S)cc1 (stereo not drawn)	99	61*	-1	-2	98
Cn1c(N)c(Sc2ccccc2[N+](=O)[O-])c(=O)n(C)c1=O	/	100	-1	3	/
CC1(C(=O)NS(=O)(=O)c2ccc(C#N)cc2)CCN1C(=O)CCc1ccc(Cl)cc1Cl (stereo not drawn)	/	73*	/	-2	100
CCn1ncc(C(=O)Nc2ccc([N+](=O)[O-])cc2OC)c1C	/	102	40	0	/
COC(=O)c1ccc(CNC(=O)COC(=O)CCN2C(=O)C3CC=CCC3C2=O)cc1 (stereo not drawn)	/	96	-1	1	/
CC1(C)CC(=O)C=C(c2n[nH]nc2C2=CCCCC2)C1	/	98	/	0	/
CC(C)CNC(=O)COC(=O)c1ccccc1SCC(=O)NCC(C)C	94	97	1	1	/
CCN(CC)C(=O)[C@H]1CC(CC(=O)NCc2ccc(OC)c(OC)c2)C(=O)N2CCc3c([nH]c4ccc(OC)cc34)[C@]12C (stereo partly drawn)	/	64*	/	-2	100
CC(C)C1=NN(C(=O)c2ccccc2)C(O)(C(C)(C)C)C1 (stereo not drawn)	111	84	6	2	/
O=C(Nc1ccc2c(c1)CCC2)c1cnc(Cl)c(Cl)c1	108	98	24	7	/
COC(=O)C1CCN(S(=O)(=O)c2ccc(Br)s2)CC1	/	90	1	3	97
CCOC(=O)c1cnc(N2CCN(c3ccccc3)CC2)[nH]c1=O	/	96	/	2	/
Nc1nc(NCc2ccccc2)nc(Nc2cccc(F)c2)c1[N+](=O)[O-]	102	41*	35	1	101
CCN(c1cccc(C(F)(F)F)c1)S(=O)(=O)c1ccc2c(c1)CCN2C(=O)C1CC1	101	72*	0	0	101
O=C(Nc1cccc(OC(F)(F)F)c1)C1Cc2c(-c3ccc4c(c3)OCO4)ccnc2O1 (stereo not drawn)	/	101	/	0	99
O=C(CCc1ccc(CCC(=O)c2cccs2)s1)c1cccs1	103	95	4	4	/
SMILES	STAT3 act	ABCB6 inh 2	AHR activator	GAA850 FXN act	ABCB6 blocker 1
C[C@H](CO)N1C[C@H](C)[C@@H](CN(C)C(=O)NC2CCCCC2)Oc2ccc(NC(=O)CCC(F)(F)F)cc2C1=O	/	96	-2	1	/
Cc1ccc2nc(NC(=O)CCn3cccc3)sc2c1	92	92	3	2	/
CCN1C(=O)CSc2ccc(C(=O)NCc3ccco3)cc21	96	53*	24	4	101
CC(C)(C)c1cc(NC(=O)COC(=O)c2ccc3c(=O)n4c(nc3c2)CCC4)n(-c2ccccc2)n1	104	69*	3	3	101
COc1ccc(CC(=O)Nc2nnc(CC(C)C)s2)cc1S(=O)(=O)N1CCOCC1	/	100	/	-1	/
COc1ccc(NC(=O)c2cc(CN3C(=O)c4ccccc4C3=O)ccc2OC)cn1	92	70*	-18	-3	102
CC1C(=O)Nc2ccccc2N1C(=O)C1CC1 (stereo not drawn)	99	72*	-1	-2	100
CCOc1ccccc1N/C=C(\C#N)c1nc2ccccc2n1C	127	94	30	2	/
O=C(Nc1cccc(Oc2ccccc2)c1)C1Cc2c(-c3ccc4c(c3)OCO4)ccnc2O1 (stereo not drawn)	/	102	/	-2	98
